Results on one compound are retold here after ChEMBL document CHEMBL3526115, “Differences in the pharmacokinetics of 4-amino-3-chlorophenyl hydrogen sulfate, a metabolite of resatorvid, in rats and dogs” (Drug Metab Dispos, 2012).

The nature of data set [1]: Renal clearance in Crj:CD(SD)IGS rat at 0.5 mg/kg, iv administered as bolus dose measured from 0 to 24 hrs by HPLC-based liquid scintillation counting analysis. Also on record: dose 0.5 mg/kg, route intravenous. The note with it: in vivo. The data set is classed as ADME, organism-based, Kidney. The method, boiled down:
(§1)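 After a 0.5 mg/kg iv bolus of [14C]M-III, urine was collected 0–24 h (rat) or 0–168 h (dog) and injected directly onto HPLC with fraction collection and scintillation counting. M-III in urine was derived from the urinary 14C excretion ratio and the [14C]M-III composition. CLrenal = urinary M-III amount / AUC0–24 h (rat) or AUC0–168 h (dog). Unbound CLrenal = CLrenal / free fraction.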

Data set [2] concerns Plasma. Briefly: Plasma concentration in Crj:CD(SD)IGS rat at 0.125 mg/hr, iv administered as continuous infusion by HPLC based liquid scintillation counting analysis. The data set is classed as ADME, organism-based. To be noted: in vivo. The method in brief:
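Rats were continuously infused iv with [14C]M-III at 0.125 mg/rat/h, plus probenecid (4.7, 9.4, 18.6 mg/rat/h) or vehicle. Femoral-artery blood was taken at 0.5, 1, 2, 3 and 4 h, with terminal aortic blood at 5 h. Plasma radioactivity was measured, with probenecid quantified by HPLC-UV at 240 nm against spiked-plasma calibration from 0.1 to 100 µg/ml.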

Data set [3] can be described thus: Ratio of drug level in kidney medulla to plasma in Beagle dog at 0.5 mg/kg, iv administered as bolus dose by HPLC-based liquid scintillation counting analysis. Format: ADME, organism-based, Canis lupus familiaris. Further details: dose 0.5 mg/kg, route intravenous. The method in brief: (§2)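 Rats received [14C]M-III in saline by continuous jugular-vein infusion for 4 h (0.5 mg/rat/h per methods; 0.25 mg/h in legend), then aortic blood and kidneys were collected. Dogs received a 0.5 mg/kg iv bolus, with blood and kidneys (cortex and medulla separated) collected at 24 h. 14C was measured in tissue homogenates and plasma as a tissue/plasma ratio. Rat n = 3, dog n = 2.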

Data set [4] is described as follows: In vitro plasma protein binding in dog at 0.5 ug/ml by ultrafiltration method. Format: ADME, cell-free, Canis lupus familiaris. To be noted: read-out: PPB (converted). The method, boiled down: (§3)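 [14C]M-III in saline was added to rat or dog plasma at final 0.5, 5 and 50 µg/ml. Plasma was ultrafiltered by centrifugation at 1500g and 37°C for 10 min, and 14C was measured in plasma and filtrate. Mean ± S.D., n = 3.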

Data set [5] is described as follows: In vivo plasma protein binding in Crj:CD(SD)IGS rat at 0.125 mg/hr, iv administered as continuous infusion by ultrafiltration method in presence of 62 mg/hr/kg probenecid. Format: ADME, organism-based. To be noted: with probenecid 62 mg/hr/kg, read-out: PPB (converted). The method in brief: (§4)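 Rats received a continuous iv infusion of [14C]M-III at 0.125 mg/rat/h, with probenecid co-infused at 16, 31 or 62 mg/h/kg or vehicle alone, for 5 h. Arterial plasma was sampled during infusion. CLtot = infusion rate / steady-state plasma M-III (120–180 min). Unbound fraction was measured by ultrafiltration of 5-h plasma (10,000 MWCO, 1500g, 37°C, 10 min). CLint = CLtot / unbound ratio.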

A short description of data set [6]: Total body clearance in Crj:CD(SD)IGS rat at 0.125 mg/hr, iv administered as continuous infusion by HPLC based liquid scintillation counting analysis in presence of 31 mg/hr/kg probenecid. The data set is classed as ADME, organism-based. The note with it: in vivo, with probenecid 31 mg/hr/kg. The method, boiled down:
as §4

The nature of data set [7]: Total body clearance in Crj:CD(SD)IGS rat at 0.125 mg/hr, iv administered as continuous infusion by HPLC based liquid scintillation counting analysis in presence of 62 mg/hr/kg probenecid. Format: ADME, organism-based. The note with it: in vivo, with probenecid 62 mg/hr/kg. The method in brief: as §4
Data set [8] can be described thus: In vitro plasma protein binding in rat at 5 ug/ml by ultrafiltration method. The data set is classed as ADME, cell-free. The note with it: read-out: PPB (converted). The method, boiled down:
as §3

The nature of data set [9]: Drug uptake in Beagle dog plasma at 0.5 mg/kg, iv administered as bolus dose after 5 mins by HPLC-based liquid scintillation counting analysis. Further details: dose 0.5 mg/kg, route intravenous. The data set is classed as ADME, organism-based, Canis lupus familiaris. The method in brief:
(§5)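 [14C]M-III in saline given as a single iv bolus at 0.5 mg/kg to male rats (tail-vein blood, 5 min–24 h) or male beagle dogs (cephalic-vein blood, 5 min–168 h). Heparinized plasma counted for radioactivity; M-III quantified by HPLC with fraction collection and liquid scintillation counting. C5 min read directly; terminal t1/2 by linear regression, kel = ln2/t1/2, Vd = dose/back-extrapolated C0, CLtot = dose/AUCinf. Mean ± S.D., n = 3.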

A short description of data set [10]: Elimination rate constant in Beagle dog at 0.5 mg/kg, iv administered as bolus dose by HPLC-based liquid scintillation counting analysis. Format: ADME, organism-based, Canis lupus familiaris. Also on record: dose 0.5 mg/kg, route intravenous. The note with it: in vivo. The method in brief: as §5
Data set [11] is described as follows: Drug recovery in Crj:CD(SD)IGS rat urine at 0.5 mg/kg, iv administered as bolus dose measured from 0 to 24 hrs by HPLC analysis. The data set is classed as ADME, organism-based. Further details: dose 0.5 mg/kg, route intravenous. To be noted: read-out: Drug recovery. The method in brief:
as §1

Data set [12] is described as follows: Drug recovery in Beagle dog urine at 0.5 mg/kg, iv administered as bolus dose measured from 0 to 168 hrs by HPLC-based liquid scintillation counting analysis. The data set is classed as ADME, organism-based, Canis lupus familiaris. Also on record: dose 0.5 mg/kg, route intravenous. To be noted: read-out: Drug recovery. The method, boiled down:
as §1

Data set [13] is described as follows: Ratio of drug level in kidney cortex to plasma in Beagle dog at 0.5 mg/kg, iv administered as bolus dose by HPLC-based liquid scintillation counting analysis. The data set is classed as ADME, organism-based, Canis lupus familiaris. Also on record: dose 0.5 mg/kg, route intravenous. The method, boiled down: as §2
Data set [14] is described as follows: Total body clearance in Crj:CD(SD)IGS rat at 0.125 mg/hr, iv administered as continuous infusion by HPLC based liquid scintillation counting analysis. The data set is classed as ADME, organism-based. The note with it: in vivo. The method, boiled down: as §4
The nature of data set [15]: Apparent volume of distribution in Crj:CD(SD)IGS rat at 0.5 mg/kg, iv administered as bolus dose by HPLC-based liquid scintillation counting analysis. The data set is classed as ADME, organism-based. Also on record: dose 0.5 mg/kg, route intravenous. To be noted: in vivo, read-out: Vd(app). The method in brief: as §5
Data set [16] can be described thus: Drug excretion in Crj:CD(SD)IGS rat urine assessed as excretion ratio of [14C] at 0.5 mg/kg, iv administered as bolus dose measured from 0 to 24 hrs by HPLC-based liquid scintillation counting analysis. The data set is classed as ADME, organism-based. Also on record: dose 0.5 mg/kg, route intravenous. The note with it: in vivo. The method, boiled down: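 Male rats in metabolic cages with urine/feces separator, or beagle dogs, after a 0.5 mg/kg iv bolus of [14C]M-III in saline. Radioactivity in urine and feces collected 0–24 h (rats) or 0–168 h (dogs) was counted and expressed as percent of dose. Mean ± S.D., n = 3.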

A short description of data set [17]: In vivo plasma protein binding in Crj:CD(SD)IGS rat at 0.125 mg/hr, iv administered as continuous infusion by ultrafiltration method in presence of 16 mg/hr/kg probenecid. Format: ADME, organism-based. To be noted: with probenecid 16 mg/hr/kg, read-out: PPB (converted). The method in brief: as §4
The nature of data set [18]: In vivo plasma protein binding in Beagle dog at 0.5 mg/kg, iv administered as bolus dose by ultrafiltration method. The data set is classed as ADME, organism-based, Canis lupus familiaris. Also on record: dose 0.5 mg/kg, route intravenous. To be noted: read-out: PPB (converted). The method in brief: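 Plasma was taken from beagle dogs 24 h after a 0.5 mg/kg iv bolus of [14C]M-III (cephalic vein). Binding was determined by ultrafiltration (1500g, 37°C, 10 min), with 14C measured in plasma and filtrate.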

Data set [19] is described as follows: AUC infinity in Beagle dog at 0.5 mg/kg, iv administered as bolus dose by HPLC-based liquid scintillation counting analysis. Format: ADME, organism-based, Canis lupus familiaris. Further details: time infinity, dose 0.5 mg/kg, route intravenous. The note with it: plasma. The method in brief:
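Male beagles (7.4–10.0 kg) got a single IV injection of [14C]M-III in saline (2.5 mg/ml), 0.5 mg–1.0 MBq/kg. Cephalic-vein blood was taken from 5 min to 168 h and spun for heparinized plasma. Plasma was deproteinized with acetonitrile, run on reverse-phase HPLC and collected as 1-min fractions counted by LSC. AUCinf = AUClast + Clast/kel; n = 3.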

The compound `N[14c]1[14cH][14cH][14c](OS(=O)(=O)O)[14cH][14c]1Cl` had a CL renal in [1] of 9.47 mL/min/kg. Also, the Cp in [2] came to 600 ng/mL. Also, the Kp in [3] is 0.2; in data set [13], 0.1. For the same compound, in data set [4], the fraction unbound at 0.5 ug/ml is 0.098. Further, the values for the fraction unbound in data set [5], in [17] and in [18] were 0.184, 0.078 and 0.08, respectively. For the same compound, the clearance in data set [6] is 2.35 mL/min/kg; in data set [7], 1.83 mL/min/kg; in data set [14], 11.4 mL/min/kg. Further, the fraction unbound at 5 ug/ml in data set [8] is 0.078. In data set [9], this compound registered a concentration at 5 min of 4690 ng/mL. In data set [10], this compound had a k el of 1.68e-06 s⁻¹. In addition, the dose excreted was 76.9% in data set [11] and 19.5% in data set [12]. In addition, the Vd in data set [15] was determined as 0.14 L/kg. The Drug excretion in data set [16] came to 84.7%. The AUC(0-inf) in data set [19] was 596 µg·h/mL.
